ChEMBL document CHEMBL1152651, “In vivo and in vitro anti-leishmanial activities of 4-nitro-N-pyrimidin- and N-pyrazin-2-ylbenzenesulfonamides, and N2-(4-nitrophenyl)-N1-propylglycinamide” (Bioorg Med Chem, 2009)
Calls of active or inactive are those of the source. The rule behind the calls is not given here.

What was measured:
Nucleic Acid [1] = assay: Induction of supercoiled Escherichia coli pUC18 DNA cleavage at 6 to 60 uM after 60 mins by agarose gel electrophoresis; format: nucleic-acid assay
Procedure, shortened: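 Supercoiled pUC18 plasmid in 0.1 M cacodylate buffer pH 6.0 with compound at 6–60 µM final, 1 h at 37 °C. Analysed by 0.8% agarose gel in 0.5× TBE with ethidium bromide, 80 V, about 2 h.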

Leishmania infantum [2] = assay: Antileishmanial activity against Leishmania infantum MCAN/ES/92/BCN 83 promastigotes at 100 ug/ml after 48 hrs by resazurin method; format: functional; settings: for inhibition of growth at 100 µg/mL: MCAN/ES/92/BCN 83, 48 h, read-out: GI
Procedure, shortened: (§1)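 L. infantum MCAN/ES/92/BCN 83 promastigotes (Schneider's medium, 20% heat-inactivated FBS, 26 °C), 2.5 × 10^5 per well. Compounds in DMSO were first screened at 1, 10, 100 µg/mL, then 252 to 1.9 µM for active ones. After 48 h at 26 °C, resazurin was added and fluorescence read (ex 535/em 590 nm) for % growth inhibition. Triplicates; IC50 by least-squares linear regression.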

Calf thymus DNA [3] = assay: Binding affinity to calf thymus DNA assessed as increase in DNA viscosity at 1 to 30 uM by viscometer; format: nucleic-acid assay; settings: Bos taurus
Procedure, shortened: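 Ubbelohde viscometer at 25.0 or 37.0 °C. Compounds in DMF/cacodylate buffer (pH 6) 2:10 added to 50 µM CT-DNA in cacodylate buffer; final 1–30 µM. Flow times in triplicate, η = t − t0. Plotted as (η/η0)^1/3 versus the compound/DNA ratio.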

Nucleic Acid [4] = assay: Induction of Cu2+-dependent DNA cleavage in Escherichia coli pUC18 DNA assessed as degradation of super coiled form at 15 to 30 uM after 60 mins by agarose gel electrophoresis in presence of cupric chloride; format: nucleic-acid assay
Procedure, shortened: (§2)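 pUC18 plasmid in 0.1 M cacodylate pH 6.0 with CuCl2 + compound (1:1) at 15–45 µM final, plus ascorbate (50-fold excess over Cu(II)). 1 h at 37 °C. Supercoiled, circular and linear forms resolved on 0.8% agarose/0.5× TBE gel with ethidium bromide, 80 V, about 2 h.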

Nucleic Acid [5] = assay: Induction of Cu2+-dependent DNA cleavage in Escherichia coli pUC18 DNA assessed as degradation of super coiled form at 45 uM after 60 mins by agarose gel electrophoresis in presence of cupric chloride; format: nucleic-acid assay; procedure, shortened: as §2
Calf thymus DNA [6] = assay: Binding affinity to calf thymus DNA assessed as melting temperature (Rvb Tm = 53.8 degC); format: nucleic-acid assay; settings: Bos taurus
Leishmania infantum [7] = assay: Antileishmanial activity against Leishmania infantum MCAN/ES/92/BCN 83 promastigotes after 48 hrs by resazurin method; format: functional, organism-based; procedure, shortened: as §1
J774 = assay: Cytotoxicity against mouse J774 cells after 24 hrs by resazurin reduction test; format: cell-based
Procedure, shortened: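 J774 murine macrophages (RPMI 1640, 10% FBS, 37 °C, 5% CO2), 5 × 10^4 cells/well, adhered 24 h. Then exposed to compounds for 24 h. Resazurin added for 3 h; fluorescence read at ex 535/em 590 nm, background subtracted. Each concentration assayed three times.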

Leishmania infantum [8] = assay: Antileishmanial activity against Leishmania infantum MCAN/ES/92/BCN 83 promastigotes-infected in BALB/c mouse assessed as reduction of parasite burden in spleen at 5 mg/kg, ip once daily for 10 days by limit dilution assay relative to control; parameters: scale not given: the % may be the effect or the level left; settings: route intraperitoneal
Leishmania infantum [9] = assay: Antileishmanial activity against Leishmania infantum MCAN/ES/92/BCN 83 promastigotes-infected in BALB/c mouse assessed as reduction of parasite burden in liver at 5 mg/kg, ip once daily for 10 days by limit dilution assay relative to control; parameters: scale not given: the % may be the effect or the level left; settings: route intraperitoneal
Mus musculus [10] = assay: Toxicity in BALB/c mouse assessed as reduction hair loss at 5 mg/kg, ip once daily; settings: in vivo
Mus musculus [11] = assay: Toxicity in BALB/c mouse assessed as reduction in body weight at 5 mg/kg, ip once daily; settings: in vivo
[12] = Leishmania infantum, MCAN/ES/92/BCN 83, 48 h, read-out: IC50
[13] = Mus musculus, J774, 24 h, read-out: IC50

| SMILES | inhibition of growth at 100 µg/mL (Leishmania infantum [2]) [%] | IC50 (Leishmania infantum [7]; [12]) [µM] | further results |
| --- | --- | --- | --- |
| O=[N+]([O-])c1ccc(S(=O)(=O)Nc2ncccn2)cc1 | 92.7 | 100 | Activity (Nucleic Acid [1]): inactive; Activity (Calf thymus DNA [3]): inactive; Activity (Nucleic Acid [4]): inactive; Activity (Nucleic Acid [5]): Active; Tm (Calf thymus DNA [6]): 54.2 °C; IC50 (J774; [13]): > 256 µM; Activity (Leishmania infantum [8]): 99.82%; Activity (Leishmania infantum [9]): 97.58%; Activity (Mus musculus [10]): Non-toxic; Activity (Mus musculus [11]): Non-toxic |
| Cc1cnc(NS(=O)(=O)c2ccc([N+](=O)[O-])cc2)s1 | 36.7 | > 256 |  |
| Cc1csc(NS(=O)(=O)c2ccc([N+](=O)[O-])cc2)n1 | 55.6 | > 256 |  |
| Cc1cc(NS(=O)(=O)c2ccc(Cl)cc2)no1 | 15.7 | > 256 |  |
| CCCNC(=O)CNc1ccc([N+](=O)[O-])cc1 | 85 | 156 | Activity (Nucleic Acid [1]): inactive; Activity (Calf thymus DNA [3]): inactive; Activity (Nucleic Acid [4]): inactive; Activity (Nucleic Acid [5]): Active; Tm (Calf thymus DNA [6]): 54 °C; IC50 (J774; [13]): > 256 µM; Activity (Leishmania infantum [8]): 99.89%; Activity (Leishmania infantum [9]): 97.95%; Activity (Mus musculus [10]): Non-toxic; Activity (Mus musculus [11]): Non-toxic |
| Cc1cc(NS(=O)(=O)c2ccccc2)no1 | 17.9 | > 256 |  |
| Cc1cnc(NS(=O)(=O)c2ccccc2)s1 | 69 | > 256 |  |
| O=S(=O)(Nc1ncccn1)c1ccccc1 | 20.3 | > 256 |  |
| Cc1cc(C)nc(NS(=O)(=O)c2ccc([N+](=O)[O-])cc2)n1 | 33.3 | > 256 |  |
| O=[N+]([O-])c1ccc(S(=O)(=O)Nc2nccs2)cc1 [PARA-NITROSULFATHIAZOLE] | 58.6 | > 256 |  |
| O=[N+]([O-])c1ccc(S(=O)(=O)Nc2ccccn2)cc1 | 39.3 | > 256 |  |
| Cc1cc(NS(=O)(=O)c2ccc([N+](=O)[O-])cc2)no1 | 85.6 | 126 | IC50 (J774; [13]): > 256 µM |
| O=S(=O)(Nc1ncccn1)c1ccc(Br)cc1 |  |  | growth inhibition (GI) (Leishmania infantum [2]): inactive; IC50 (Leishmania infantum [7]): Not Active; IC50 (J774; j774): Not Active |
| Nc1ccc(S(=O)(=O)Nc2ncccn2)cc1 [SULFADIAZINE] |  |  | growth inhibition (GI) (Leishmania infantum [2]): inactive; IC50 (Leishmania infantum [7]): Not Active; IC50 (J774; j774): Not Active |
| O=S(=O)(Nc1cnccn1)c1ccccc1 | 37 | > 256 |  |
| O=[N+]([O-])c1ccc(S(=O)(=O)Nc2ccc3[nH]ncc3c2)cc1 | 88.2 | 14.5 | IC50 (J774; [13]): > 256 µM |
| O=S(=O)(Nc1cnccn1)c1ccc(Cl)cc1 | 25.3 | > 256 |  |

| SMILES | inhibition of growth at 100 µg/mL (Leishmania infantum [2]) [%] | IC50 (Leishmania infantum [7]; [12]) [µM] | further results |
| --- | --- | --- | --- |
| Cc1cnc(NS(=O)(=O)c2ccc(Cl)cc2)s1 | 74.5 | > 256 |  |
| O=S(=O)(Nc1ncccn1)c1ccc(Cl)cc1 |  |  | growth inhibition (GI) (Leishmania infantum [2]): inactive; IC50 (Leishmania infantum [7]): Not Active; IC50 (J774; j774): Not Active |
| O=[N+]([O-])c1ccc(S(=O)(=O)Nc2ccc3c(c2)CCC3)cc1 | 91.9 | < 1 | IC50 (J774; [13]): 61 µM |
| O=[N+]([O-])c1ccc(S(=O)(=O)Nc2ccncc2)cc1 | 46.3 | > 256 |  |
| CS(=O)(=O)Nc1ncccn1 |  |  | growth inhibition (GI) (Leishmania infantum [2]): inactive; IC50 (Leishmania infantum [7]): Not Active; IC50 (J774; j774): Not Active |
| O=[N+]([O-])c1cccc(S(=O)(=O)Nc2ncccn2)c1 |  |  | growth inhibition (GI) (Leishmania infantum [2]): inactive; IC50 (Leishmania infantum [7]): Not Active; IC50 (J774; j774): Not Active |
| Cc1cc(C)nc(NS(=O)(=O)c2ccc(Cl)cc2)n1 | 71.5 | 224 | IC50 (J774; [13]): > 256 µM |
| Cc1cc(NS(=O)(=O)c2ccc([N+](=O)[O-])cc2)n[nH]1 | 71.5 | 164 | IC50 (J774; [13]): > 256 µM |
| O=[N+]([O-])c1ccc(S(=O)(=O)Nc2cccnc2)cc1 | 35.7 | > 256 |  |
| O=S(=O)(Nc1nccs1)c1ccc(Cl)cc1 | 65 | > 256 |  |
| O=[N+]([O-])c1ccccc1S(=O)(=O)Nc1ncccn1 | 40.6 | > 256 |  |
| O=[N+]([O-])c1ccc(S(=O)(=O)Nc2cnccn2)cc1 | 90.8 | 66.2 | IC50 (J774; [13]): > 256 µM; Activity (Leishmania infantum [8]): 99.44%; Activity (Leishmania infantum [9]): 99.28%; Activity (Mus musculus [10]): Non-toxic; Activity (Mus musculus [11]): Non-toxic |
| O=S(=O)(Nc1ccc2c(c1)CCC2)c1ccccc1 | 45.3 | > 256 |  |
| O=S(=O)(Nc1ccc2c(c1)CCC2)c1ccc(Cl)cc1 | 49.9 | > 256 |  |
| COc1ccc(S(=O)(=O)Nc2ncccn2)cc1 | 29.6 | > 256 |  |
| O=S(=O)(Nc1ncccn1)c1ccc(F)cc1 |  |  | growth inhibition (GI) (Leishmania infantum [2]): inactive; IC50 (Leishmania infantum [7]): Not Active; IC50 (J774; j774): Not Active |
